# KCNK3 block – human KCNK3 channel inhibition, primary screen; O14649; actives 0.84% (n = 340,000); CHO-KCNK3 thallium flux, FluxOR fluorescence; stronger effect = lower value; B-score at 10 µM;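 active = B-score under library mean minus 4 SD, starting fluorescence ratio at most library mean plus 5 SD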;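 note: more negative B-score means stronger inhibition of thallium flux through KCNK3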
# KCC2 mod – modulators of human KCC2 chloride dependent transport. B-score of Tl+ flux slope (higher = more flux/activation; lower = inhibition) at 10 µM. KCC2 cells, thallium flux FluoZin-2 fluorescence. AID 1456. Q9H2X9. actives 2.2% (n = 190,000);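 active = thallium flux slope and its plate-corrected score both differing from the plate sample mean at a set confidence after two filtering rounds, in either direction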;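 note: slope of fluorescence scaled to starting intensity during 10 to 20 s after thallium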
# Target sequence (Q9H2X9 whole entry, looked up): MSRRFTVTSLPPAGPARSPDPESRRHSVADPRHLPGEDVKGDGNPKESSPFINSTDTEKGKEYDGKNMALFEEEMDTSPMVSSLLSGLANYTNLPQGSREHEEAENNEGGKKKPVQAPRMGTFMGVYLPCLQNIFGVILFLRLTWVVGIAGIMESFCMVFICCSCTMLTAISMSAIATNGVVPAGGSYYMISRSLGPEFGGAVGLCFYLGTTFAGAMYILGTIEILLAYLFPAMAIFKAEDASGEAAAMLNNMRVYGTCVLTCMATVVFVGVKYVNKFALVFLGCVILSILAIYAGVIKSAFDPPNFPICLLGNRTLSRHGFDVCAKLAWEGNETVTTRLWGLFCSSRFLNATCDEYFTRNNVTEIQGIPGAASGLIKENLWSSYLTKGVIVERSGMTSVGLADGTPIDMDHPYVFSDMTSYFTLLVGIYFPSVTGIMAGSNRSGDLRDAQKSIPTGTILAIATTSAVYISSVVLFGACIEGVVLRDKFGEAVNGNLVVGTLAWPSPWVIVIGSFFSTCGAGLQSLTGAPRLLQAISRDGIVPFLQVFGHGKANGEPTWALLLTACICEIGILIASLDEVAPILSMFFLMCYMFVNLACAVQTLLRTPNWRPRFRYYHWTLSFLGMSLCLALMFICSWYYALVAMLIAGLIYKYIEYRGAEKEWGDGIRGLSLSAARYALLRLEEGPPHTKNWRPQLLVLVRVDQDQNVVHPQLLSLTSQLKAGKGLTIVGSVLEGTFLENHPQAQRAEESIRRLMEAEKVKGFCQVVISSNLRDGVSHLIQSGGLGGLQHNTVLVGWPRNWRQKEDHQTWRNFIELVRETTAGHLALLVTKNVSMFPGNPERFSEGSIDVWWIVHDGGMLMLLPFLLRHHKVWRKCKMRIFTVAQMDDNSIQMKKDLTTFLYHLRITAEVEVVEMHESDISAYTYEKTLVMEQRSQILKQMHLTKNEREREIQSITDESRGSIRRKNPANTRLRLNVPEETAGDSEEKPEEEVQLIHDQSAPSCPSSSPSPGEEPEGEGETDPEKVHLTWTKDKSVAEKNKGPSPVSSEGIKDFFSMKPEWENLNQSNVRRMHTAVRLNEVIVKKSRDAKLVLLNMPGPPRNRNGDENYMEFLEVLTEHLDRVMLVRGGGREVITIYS
# KCNQ1 act – human KCNQ1 channel potentiation or activation; P51787; B-score at 10 µM; CHO-K1 KCNQ1, thallium flux FluxOR fluorescence; stronger effect = higher value; actives 0.35% (n = 310,000);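 active = fluorescence ratio B-score, a plate-corrected score, at least three library SD, with initial intensity B-score within 5 SD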
#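 Medium – assay buffer, equal DMSO in all wells · Material – CHO-K1 cell line with stable KCNQ1 potassium channel expression · Signal – kinetic FluxOR thallium fluorescence, 10-s 1-Hz baseline, 110-s post-stimulus read · Compound – single concentration per compound, DMSO matched to controls · Schedule – 37 °C overnight plating, 90-min dark dye load, 20-min compound pretreatment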
# KCNK9 inh – human KCNK9 channel inhibition | actives 1.2% (n = 310,000) | B-score at 10 µM | AID 488922 | HEK293 KCNK9, FluxOR thallium flux fluorescence; stronger effect = lower value | Q9NPC2;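 active = ratio B-score over 3 SD below the library mean, with starting fluorescence within 5 SD of its mean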;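 note: negative B-score means less thallium flux so channel inhibition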
# KCNQ1 inh – inhibitors of human KCNQ1 potassium channel | P51787 | B-score at 10 µM | actives 1.3% (n = 310,000) | CHO-K1 KCNQ1, FluxOR thallium flux fluorescence; stronger effect = higher value | AID 2642;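 active = compounds whose thallium flux B-score, printed positive for inhibition, exceeds three library SD while starting fluorescence stays within three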;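 note: channel opened by potassium depolarization with thallium stimulus after 20 min compound exposure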
# hERG rescue – compounds protecting human hERG from proarrhythmic drug block | Q12809 | CHO-hERG, FluxOR thallium flux, dofetilide IC70 present | activation (rescue from dofetilide block), less the hit threshold, % at 10 µM | actives 0.51% (n = 310,000) | AID 1511;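 active = activation above the mean of controls blocked by dofetilide plus 5 SD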;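 note: thallium influx through hERG after potassium depolarization seen as dye fluorescence rise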
# KCC2 sec1 – KCC2 (human) modulation, secondary assay; shares compounds with KCC2 mod; actives 15% (n = 3,700); HEK293-KCC2, thallium flux, FluoZin2 fluorescence; stronger effect = higher value; normalised thallium flux (F/F0 slope) at 10 µM;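 active = thallium flux slope above the same plate's solvent-only control mean plus 3 SD; inconclusive = the two replicate wells disagree; inactive = no significant difference from solvent-only control wells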
# KCC2 bumet counter – bumetanide-insensitive thallium flux in KCC2 cells with ouabain, counter-screen; normalized thallium flux at 10 µM; shares compounds with KCC2 mod; HEK293-KCC2 + bumetanide/ouabain, thallium flux FluoZin2; stronger effect = higher value; actives 49% (n = 3,700);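 active = thallium entry rate above the same plate's blocked-transporter control wells by more than 3 SD; inconclusive = the two repeat wells disagree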;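 note: raw slope of fluorescence over initial fluorescence between 10 and 20 s after thallium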
# KCC2 sec2 – KCC2 (human) modulation, second secondary assay | AID 1715 | HEK293-KCC2, thallium flux FluoZin2 fluorescence; actives lie on both sides; F/F0 rise rate, 10–20 s post-thallium | actives 23% (n = 3,700) | shares compounds with KCC2 mod | normalized thallium flux at 10 µM;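 active = thallium flux slope more than 3 SD above or below the plate's solvent-only control mean, mostly below; inconclusive = the two repeat wells disagreed; inactive = no significant shift from solvent-only controls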
# HEK293 Tl flux – acts in parental HEK cells, KCC2 counter-screen; thallium flux rate (normalised fluorescence) at 10 µM; HEK293 parental cells, thallium flux FluoZin2, ouabain; baseline-ratio fluorescence slope, 10–20 s after thallium; actives 46% (n = 3,700); shares compounds with KCC2 mod;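 active = thallium flux rate significantly above the same plate's solvent-only control wells, beyond their mean plus 3 SD; inconclusive = the two replicate wells gave conflicting results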
# KCC2 retest ouab – modulates human KCC2 on retest with ouabain | shares compounds with KCC2 mod | HEK293-KCC2, thallium flux FluoZin2 fluorescence; bidirectional: low = inhibitor, high = activator | raw Tl+ flux slope (below DMSO = inhibition, above = activation) at 10 µM | actives 48% (n = 3,700);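 active = thallium flux slope beyond 3 SD from same-plate DMSO control mean in most replicates, usually higher, sometimes lower; inconclusive = repeat tests gave conflicting results; inactive = no significant difference from controls in most replicates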;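 note: slope of initial-normalized fluorescence between seconds 10 and 20 after thallium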
# HEK293 Tl flux2 – acts in parental HEK cells, second KCC2 counter-screen. shares compounds with KCC2 mod. HEK293 parental, thallium flux FluoZin-2 fluorescence slope. thallium flux slope at 10 µM. actives 33% (n = 3,700). AID 1718;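 active = thallium flux slope above the same plate's solvent-control mean plus 3 SD in both duplicate wells; inconclusive = duplicate wells that disagreed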;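 note: run without ouabain in cells lacking the KCC2 cotransporter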
# Hits are given with their value; 0 = inactive; ? = inconclusive; - = not tested or not shown. Rows were chosen to be rich in hits. Some 4.1% of all compounds tested hit in one or more screens of this group.
SMILES,KCNK3 block,KCC2 mod,KCNQ1 act,KCNK9 inh,KCNQ1 inh,hERG rescue,KCC2 sec1,KCC2 bumet counter,KCC2 sec2,HEK293 Tl flux,KCC2 retest ouab,HEK293 Tl flux2
COc1ccc(NC(=O)CN2C(=O)COc3ccc(S(=O)(=O)N4CCCCCC4)cc32)cc1,0,-,0,0,0,0,-,-,-,-,-,-
CCOC(=O)c1c(-c2ccc(-c3ccccc3)cc2)csc1NC(=O)CCN1CCOCC1,0,0,0,0,0,0,-,-,-,-,-,-
CS(=O)(=O)N(CC(=O)N1CCN(Cc2ccccc2)CC1)c1cccc(F)c1,0,-,0,0,0,0,-,-,-,-,-,-
CN(CC(=O)Nc1ccccc1Cl)C(=O)Cn1cc(C(F)(F)F)ccc1=O,0,-,-,-,-,-,-,-,-,-,-,-
N#Cc1sc(C(N)=O)c(-c2ccccc2)c1-c1ccccc1,0,5.1,0,0,0,0,0,0,0,0,0,0
Cc1cc(-c2ccccc2)nc(Oc2cccc(C(F)(F)F)c2)c1S(C)(=O)=O,0,0,0,0,0,0,-,-,-,-,-,-
CCN(C(=O)N1CCOCC1)c1ccccc1C,0,-,0,0,0,0,-,-,-,-,-,-
C=CCC(=O)N1CCCC(CNC(=O)c2ccc(-c3ccccc3)cc2)C1 (stereo not drawn),0,-5.52,0,0,0,0,0,0,0,0,0.0144,0
COc1ccc(-c2nnc(SCc3ncc(-c4ccccc4)o3)o2)cc1,0,-3,0,0,0,0,0,0,?,0,0,0
CC1Cc2ccccc2N1C(=O)COC(=O)c1cccnc1Cl (stereo not drawn),0,-4,0,0,0,0,0,0,0,0,?,?
CN(Cc1nccn1C)C(=O)C1CCC(=O)N(CCc2ccc(Cl)cc2)C1 (stereo not drawn),0,-,0,0,0,0,-,-,-,-,-,-
COc1ccc(CCN=C(N)C(C)c2ccccc2)cc1OC (stereo not drawn),0,0,0,0,0,0,-,-,-,-,-,-
Cc1nn(Cc2c(F)c(F)c(F)c(F)c2F)c(C)c1NC(=O)c1nn(C)cc1Br,0,-,0,0,0,0,-,-,-,-,-,-
Cc1ccc(S(=O)(=O)N2CCCC2CNC(=O)c2ccc(F)c(F)c2)cc1 (stereo not drawn),0,-,0,0,0,0,-,-,-,-,-,-
Nc1ccc(C(=O)Nc2nc3ccccc3s2)cc1,0,-3.6,0,0,0,0,0,0,0,0,0,0
CCOC(=O)c1sc(N(Cc2ccccc2)C(=O)CCl)nc1C,0,-,0,0,0,0,-,-,-,-,-,-
CCCc1oc2c(c(=O)c1CC)C(=O)CC(C)(C)C2,0,-,0,0,0,0,0,0,0,?,0,0
OC1c2cc(Cl)ccc2-c2c(Cl)cc(Cl)cc21 (stereo not drawn),0,-,-,-,-,-,-,-,-,-,-,-
COc1ccccc1OCCn1c(SCC(=O)O)nc2ccccc21,0,-,0,0,0,0,-,-,-,-,-,-
CC(NS(=O)(=O)c1ccc2c(c1)CC(C)N2C(=O)C1CC1)c1ccccc1 (stereo not drawn),0,-,0,0,0,0,-,-,-,-,-,-
CCOc1ccc(OCC)c(NC(=O)C2CCCN(c3nc(C)cc(C)n3)C2)c1 (stereo not drawn),0,-3.75,0,0,0,0,0,0,?,0.00572,0.0139,?
O=C(Nc1nnc(-c2ccccc2)o1)Nc1ccccc1Cl,0,20,0,0,0,0,?,0.032,0,?,0.036,?
O=C(N=Nc1c(O)n(Cc2ccccc2)c2ccccc12)c1ccc(O)cc1,0,0,0,0,0,0,-,-,-,-,-,-
O=C(NCc1csc(-c2ccccc2)n1)c1cc(F)cc2c1OCOC2,0,-3.78,0,0,0,0,?,0,0,0,0.0152,0
CC1(c2cccs2)CC(c2cccs2)=C(C#N)C(=O)N1 (stereo not drawn),0,5.19,0,0,0,0,0,0,0,0.00595,0,0
SMILES,KCNK3 block,KCC2 mod,KCNQ1 act,KCNK9 inh,KCNQ1 inh,hERG rescue,KCC2 sec1,KCC2 bumet counter,KCC2 sec2,HEK293 Tl flux,KCC2 retest ouab,HEK293 Tl flux2
CCn1c(SCC(=O)NCc2ccc(F)cc2)nc2c(c1=O)SC(C)C2 (stereo not drawn),0,0,0,0,0,0,-,-,-,-,-,-
O=C(NC(=S)N1CCCCCC1)c1ccccc1Cl,0,23,0,0,0,0,0.025,0.054,0,0.024,0.048,0.014
COc1ccc(NC(=O)C(=O)NCC2CCCN2S(=O)(=O)c2ccc(C)cc2)cc1 (stereo not drawn),0,-,0,0,0,0,-,-,-,-,-,-
Cn1c(NCCCO)nc2c1c(=O)n(Cc1ccccc1F)c(=O)n2C,0,0,0,0,0,0,0,?,0,0,0,0
COc1ccc(O)c(C(=O)CC(=O)c2ccccc2C)c1,0,29,0,0,0,0,0,0.025,?,0.018,0.031,0.022
COc1ccc(/C=C2\CCCC(C(=O)C(F)(F)F)=C2O)cc1,0,-,0,0,0,0,0,0.0243,0,0.0114,0.0336,0.0105
COc1ccc(S(=O)(=O)N2CCCCC2)cc1NC(=O)CCC(=O)N1CCC(c2ccccc2)=N1,0,-,-,-,-,-,-,-,-,-,-,-
O=C(NC(=S)N1CCCC1)c1ccccc1,0,-,0,0,0,0,-,-,-,-,-,-
COc1ccc(-c2c(C#N)sc(C(N)=O)c2-c2ccc(OC)cc2)cc1,0,0,0,0,0,0,-,-,-,-,-,-
Cc1nn(-c2ccccc2)c(Cl)c1/C=C1\SC(=S)NC1=O,0,35,28,0,0,19,0.037,0.16,0,0.063,0.067,0.027
C=CCNc1oc(Cc2cccc3ccccc23)nc1C#N,0,-4.6,0,0,0,0,0,0,0.023,0,?,0
Cc1cccc2sc(NNC(=O)C3COc4ccccc4O3)nc12 (stereo not drawn),0,10,0,0,0,0,0,0.043,0,0.017,0.035,0.015
Cc1ccsc1/C=N/NC(=O)c1cccs1,0,0,0,0,0,0,-,-,-,-,-,-
